Data taken from ChEMBL document CHEMBL3232993, “Design, synthesis, and structure-activity relationship of a novel series of GluN2C-selective potentiators” (J Med Chem, 2014).

Tests used:
[1] = target: T1, Glutamate NMDA receptor; Grin1/Grin2a (Rattus norvegicus) (UniProt P35439+Q00959); assay: Potentiation of rat recombinant GluN1/GluN2A expressed in Xenopus laevis oocytes assessed as increase in glutamate/glycine-induced current response at 30 uM by two-electrode voltage clamp technique relative to control; assay type: cell-based
Outline: (§1)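 Two-electrode voltage clamp at −40 mV on Xenopus oocytes coexpressing GluN1 with GluN2A, 2B, 2C or 2D. […] Compounds came from 20 mM DMSO stocks, with 0.05–0.5% final DMSO. Some GluN2A oocytes were injected with K-BAPTA to limit current run-up. Recording solution was pH 7.4, 23 °C.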

[2] = target: T2, Glutamate NMDA receptor; Grin1/Grin2b (Rattus norvegicus) (UniProt P35439+Q00960); assay: Potentiation of rat recombinant GluN1/GluN2B expressed in Xenopus laevis oocytes assessed as increase in glutamate/glycine-induced current response at 30 uM by two-electrode voltage clamp technique relative to control; assay type: cell-based; outline: as §1
[3] = target: T3, Ionotropic glutamate receptor NMDA 1/2D (Rattus norvegicus) (UniProt P35439+Q62645); assay: Potentiation of rat recombinant GluN1/GluN2D expressed in Xenopus laevis oocytes assessed as increase in glutamate/glycine-induced current response at 30 uM by two-electrode voltage clamp technique relative to control; assay type: cell-based; outline: as §1
[4] = target: Glutamate NMDA receptor; Grin1/Grin2c (Rattus norvegicus, UniProt P35439+Q00961); assay: Potentiation of rat recombinant GluN1/GluN2C expressed in Xenopus laevis oocytes assessed as increase in glutamate/glycine-induced current response by two-electrode voltage clamp technique relative to control; assay type: cell-based
[5] = target: T4, Glutamate NMDA receptor; Grin1/Grin2c (Rattus norvegicus) (UniProt P35439+Q00961); assay: Potentiation of rat recombinant GluN1/GluN2C expressed in Xenopus laevis oocytes assessed as increase in glutamate/glycine-induced current response at 100 uM by two-electrode voltage clamp technique relative to control; assay type: cell-based; outline: as §1
[6] = target: T4, Glutamate NMDA receptor; Grin1/Grin2c (Rattus norvegicus); assay: Potentiation of rat recombinant GluN1/GluN2C expressed in Xenopus laevis oocytes assessed as increase in glutamate/glycine-induced current response at 30 uM by two-electrode voltage clamp technique relative to control; assay type: cell-based; outline: as §1
[7] = target: T1, Glutamate NMDA receptor; Grin1/Grin2a (Rattus norvegicus); assay: Activity at rat recombinant GluN1/GluN2A expressed in Xenopus laevis oocytes assessed as current response at 100 uM relative to control
[8] = target: T2, Glutamate NMDA receptor; Grin1/Grin2b (Rattus norvegicus); assay: Activity at rat recombinant GluN1/GluN2B expressed in Xenopus laevis oocytes assessed as current response at 100 uM relative to control
[9] = target: T3, Ionotropic glutamate receptor NMDA 1/2D (Rattus norvegicus); assay: Activity at rat recombinant GluN1/GluN2D expressed in Xenopus laevis oocytes assessed as current response at 100 uM relative to control

SMILES: COC(=O)c1ccc(C2C(C(=O)C(C)C)=C(O)C(=O)N2CCc2c[nH]c3ccccc23)cc1 (stereo unspecified)
- Activity [1]: 95%
- Activity [2]: 87%
- Activity [3]: 89%
- EC50 [4]: 61 µM
- max activation [5]: 119%

SMILES: COC(=O)c1ccc(C2C(C(=O)c3cccnc3)=C(O)C(=O)N2CCc2c[nH]c3cc(F)ccc23)cc1 (stereo unspecified)
- Activity [1]: 94%
- Activity [2]: 64%
- Activity [6]: 163%
- max activation [6]: 167%
- Activity [3]: 82%
- EC50 [4]: 13 µM

SMILES: COC(=O)c1ccc(C2C(C(C)=O)=C(O)C(=O)N2CCc2c[nH]c3ccccc23)c(OC)c1 (stereo unspecified)
- Activity [1]: 102%
- Activity [2]: 83%
- Activity [6]: 132%
- max activation [6]: 183%
- Activity [3]: 100%
- EC50 [4]: 46 µM

SMILES: COC(=O)c1ccc(C2C(C(=O)C(C)(C)C)=C(O)C(=O)N2CCc2c[nH]c3ccccc23)cc1 (stereo unspecified)
- Activity [1]: 87%
- Activity [2]: 93%
- Activity [6]: 129%
- max activation [6]: 187%
- Activity [3]: 79%
- EC50 [4]: 52 µM

SMILES: COC(=O)c1ccc(C2C(C(C)=O)=C(OC)C(=O)N2CCc2c[nH]c3ccccc23)cc1 (stereo unspecified)
- Activity [1]: 109%
- Activity [2]: 91%
- Activity [6]: 127%
- max activation [6]: 163%
- Activity [3]: 82%
- EC50 [4]: 37 µM

SMILES: CCOC(=O)c1ccc(C2C(C(C)=O)=C(O)C(=O)N2CCc2c[nH]c3ccccc23)c(O)c1 (stereo unspecified)
- Activity [1]: 110%
- Activity [2]: 100%
- Activity [6]: 145%
- max activation [6]: 194%
- Activity [3]: 88%
- EC50 [4]: 40 µM

SMILES: COC(=O)c1ccc(C2C(C(=O)c3ccncc3)=C(O)C(=O)N2CCc2c[nH]c3ccccc23)cc1 (stereo unspecified)
- Activity [1]: 92%
- Activity [2]: 87%
- Activity [6]: 186%
- max activation [6]: 196%
- Activity [3]: 84%
- EC50 [4]: 8.9 µM

SMILES: COC(=O)c1ccc(C2C(C(C)=O)=C(O)C(=O)N2CCc2c[nH]c3ccccc23)cc1O (stereo unspecified)
- Activity [1]: 81%
- Activity [2]: 79%
- Activity [6]: 123%
- max activation [6]: 151%
- Activity [3]: 90%
- EC50 [4]: 29 µM

SMILES: C=CC(=O)OC1=C(C(C)=O)C(c2ccc(C(=O)OC)cc2)N(CCc2c(C)[nH]c3ccccc23)C1=O (stereo unspecified)
- Activity [1]: 106%
- Activity [2]: 104%
- Activity [6]: 125%
- max activation [6]: 208%
- Activity [3]: 100%
- EC50 [4]: 105 µM

SMILES: COC(=O)c1ccc(C2C(C(C)=O)=C(O)C(=O)N2CCc2c[nH]c3ccccc23)c(O)c1 (stereo unspecified)
- Activity [1]: 107%
- Activity [2]: 86%
- Activity [6]: 173%
- max activation [6]: 202%
- Activity [3]: 88%
- EC50 [4]: 15 µM

SMILES: COC(=O)c1ccc(C2C(C(=O)c3cccc(F)c3)=C(O)C(=O)N2CCc2c[nH]c3ccccc23)cc1 (stereo unspecified)
- Activity [1]: 98%
- Activity [2]: 83%
- Activity [6]: 133%
- max activation [6]: 136%
- Activity [3]: 78%
- EC50 [4]: 11 µM

SMILES: COC(=O)c1ccc(C2C(C(=O)c3cccnc3)=C(O)C(=O)N2CCc2c[nH]c3ccccc23)cc1 (stereo unspecified)
- Activity [1]: 97%
- Activity [2]: 76%
- Activity [6]: 180%
- max activation [6]: 201%
- Activity [3]: 78%
- EC50 [4]: 12 µM

SMILES: COC(=O)c1ccc(C2C(C(C)=O)=C(O)C(=O)N2CCc2c[nH]c3c(C)cccc23)cc1 (stereo unspecified)
- Activity [1]: 98%
- Activity [2]: 81%
- Activity [6]: 121%
- max activation [6]: 139%
- Activity [3]: 92%
- EC50 [4]: 25 µM

SMILES: COC(=O)c1ccc(C2C(C(=O)c3cccnc3)=C(O)C(=O)N2CCc2c[nH]c3c(Cl)cccc23)cc1 (stereo unspecified)
- Activity [1]: 90%
- Activity [2]: 85%
- Activity [6]: 127%
- max activation [6]: 128%
- Activity [3]: 78%
- EC50 [4]: 7 µM

SMILES: COC(=O)c1ccc(C2C(C(C)=O)=C(O)C(=O)N2CCc2c[nH]c3ccccc23)c(Cl)c1 (stereo unspecified)
- Activity [1]: 103%
- Activity [2]: 87%
- Activity [6]: 139%
- max activation [6]: 191%
- Activity [3]: 90%
- EC50 [4]: 36 µM

SMILES: COC(=O)c1ccc(C2C(C(C)=O)=C(O)C(=O)N2CCc2c[nH]c3ccccc23)c(F)c1 (stereo unspecified)
- Activity [1]: 93%
- Activity [2]: 96%
- Activity [6]: 123%
- max activation [6]: 155%
- Activity [3]: 91%
- EC50 [4]: 37 µM

SMILES: CCOC(=O)c1ccc(C2C(C(C)=O)=C(O)C(=O)N2CCc2c[nH]c3ccccc23)cc1 (stereo unspecified)
- Activity [1]: 104%
- Activity [2]: 83%
- Activity [6]: 201%
- max activation [6]: 237%
- Activity [3]: 91%
- EC50 [4]: 15 µM

SMILES: COC(=O)c1ccc(C2C(C(=O)c3cccc(O)c3)=C(O)C(=O)N2CCc2c[nH]c3ccccc23)cc1 (stereo unspecified)
- Activity [1]: 89%
- Activity [2]: 65%
- Activity [6]: 169%
- max activation [6]: 176%
- Activity [3]: 69%
- EC50 [4]: 7 µM
- residual activity [7]: 76%
- residual activity [8]: 42%
- residual activity [9]: 48%

SMILES: COC(=O)c1ccc(C2C(C(=O)c3cccnc3)=C(O)C(=O)N2CCc2c[nH]c3cc(C)ccc23)cc1 (stereo unspecified)
- Activity [1]: 103%
- Activity [2]: 82%
- Activity [6]: 219%
- max activation [6]: 218%
- Activity [3]: 86%
- EC50 [4]: 4.3 µM

SMILES: COC(=O)c1ccc(C2C(C(=O)c3cccnc3)=C(O)C(=O)N2CCc2c(C)[nH]c3ccccc23)cc1 (stereo unspecified)
- Activity [1]: 82%
- Activity [2]: 77%
- Activity [6]: 174%
- max activation [6]: 204%
- Activity [3]: 82%
- EC50 [4]: 13 µM

SMILES: CCOC(=O)c1ccc(C2C(C(=O)c3ccncc3)=C(O)C(=O)N2CCc2c[nH]c3ccccc23)cc1 (stereo unspecified)
- Activity [1]: 109%
- Activity [2]: 91%
- Activity [6]: 223%
- max activation [6]: 245%
- Activity [3]: 86%
- EC50 [4]: 9.7 µM

SMILES: COC(=O)c1ccc(C2C(C(=O)c3cccc(C)c3)=C(O)C(=O)N2CCc2c[nH]c3ccccc23)cc1 (stereo unspecified)
- Activity [1]: 97%
- Activity [2]: 90%
- Activity [6]: 122%
- max activation [6]: 131%
- Activity [3]: 84%
- EC50 [4]: 16 µM

SMILES: COC(=O)c1ccc(C2C(C(C)=O)=C(OC(C)=O)C(=O)N2CCc2c[nH]c3ccccc23)cc1 (stereo unspecified)
- Activity [1]: 95%
- Activity [2]: 90%
- Activity [6]: 120%
- max activation [6]: 173%
- Activity [3]: 92%
- EC50 [4]: 52 µM

SMILES: CCCC(=O)OC1=C(C(C)=O)C(c2ccc(C(=O)OC)cc2)N(CCc2c(C)[nH]c3ccccc23)C1=O (stereo unspecified)
- Activity [1]: 112%
- Activity [2]: 93%
- Activity [6]: 186%
- max activation [6]: 184%
- Activity [3]: 93%
- EC50 [4]: 17 µM

SMILES: CCOC(=O)c1ccc(C2C(C(=O)c3cccnc3)=C(O)C(=O)N2CCc2c[nH]c3ccccc23)cc1 (stereo unspecified)
- Activity [1]: 97%
- Activity [2]: 71%
- Activity [6]: 201%
- max activation [6]: 207%
- Activity [3]: 83%
- EC50 [4]: 8.2 µM

SMILES: COC(=O)c1ccc(C2C(C(C)=O)=C(O)C(=O)N2CCc2c[nH]c3ccccc23)c(C)c1 (stereo unspecified)
- Activity [1]: 101%
- Activity [2]: 95%
- Activity [6]: 129%
- max activation [6]: 165%
- Activity [3]: 85%
- EC50 [4]: 35 µM

SMILES: CCOC(=O)c1ccc(C2C(C(C)=O)=C(O)C(=O)N2CCc2c(C)[nH]c3ccccc23)cc1 (stereo unspecified)
- Activity [1]: 108%
- Activity [2]: 99%
- Activity [6]: 220%
- max activation [6]: 265%
- Activity [3]: 85%
- EC50 [4]: 13 µM

SMILES: COC(=O)c1ccc(C2C(C(=O)c3ccccc3)=C(O)C(=O)N2CCc2c[nH]c3ccccc23)cc1 (stereo unspecified)
- Activity [1]: 116%
- Activity [2]: 85%
- Activity [6]: 143%
- max activation [6]: 161%
- Activity [3]: 79%
- EC50 [4]: 17 µM

SMILES: COC(=O)c1ccc(C2C(C(=O)c3cccnc3)=C(O)C(=O)N2CCc2c[nH]c3c(F)cccc23)cc1 (stereo unspecified)
- Activity [1]: 105%
- Activity [2]: 84%
- Activity [6]: 161%
- max activation [6]: 191%
- Activity [3]: 86%
- EC50 [4]: 18 µM
